Assays:
Format in all cases: functional
MDA-MB-231 = test: Growth inhibition of human MDA-MB-231 cells assessed as growth percentage at 10 uM incubated for 48 hrs by sulforhodamine B assay relative to control; settings: MDA-MB-231, 48 h, read-out: Activity
How it was run: (§1)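 NCI-60 one-dose screen. Cells in RPMI 1640 with 5% FBS and 2 mM L-glutamine, seeded at 5,000–40,000 cells/well according to doubling time, and preincubated overnight at 37 °C, 5% CO2. A time-zero plate was TCA-fixed at drug addition. Compound from DMSO stock, final 10 µM, 48 h; DMSO vehicle controls. Fixation with TCA, 10% final (16% for suspension cells). SRB stain, Tris solubilization, A515. Result given as % growth versus untreated cells.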

MOLT-4 = test: Growth inhibition of human MOLT4 cells assessed as growth percentage at 10 uM incubated for 48 hrs by sulforhodamine B assay relative to control; settings: MOLT-4, 48 h, read-out: Activity; how it was run: as §1
IGROV-1 = test: Growth inhibition of human IGROV1 cells assessed as growth percentage at 10 uM incubated for 48 hrs by sulforhodamine B assay relative to control; settings: IGROV-1, 48 h, read-out: Activity; how it was run: as §1
K562 = test: Growth inhibition of human K562 cells assessed as growth percentage at 10 uM incubated for 48 hrs by sulforhodamine B assay relative to control; settings: K562, 48 h, read-out: Activity; how it was run: as §1
SK-MEL-2 = test: Growth inhibition of human SK-MEL-2 cells assessed as growth percentage at 10 uM incubated for 48 hrs by sulforhodamine B assay relative to control; settings: SK-MEL-2, 48 h, read-out: Activity
How it was run: (§2)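 NCI-60 single-dose screen. Cells were grown in RPMI 1640 with 5% FBS and 2 mM L-glutamine and plated at 5,000–40,000 cells/well. After an overnight preincubation at 37 °C in 5% CO2, compound was added at a final 10 µM from a DMSO stock, with DMSO/PBS controls. After 48 h, cells were TCA-fixed and stained with 0.4% SRB, and absorbance was read at 515 nm. Growth is given as a percentage of untreated control.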

U-251 = test: Growth inhibition of human U251 cells assessed as growth percentage at 10 uM incubated for 48 hrs by sulforhodamine B assay relative to control; settings: U-251, 48 h, read-out: Activity; how it was run: as §2
TK-10 = test: Growth inhibition of human TK10 cells assessed as growth percentage at 10 uM incubated for 48 hrs by sulforhodamine B assay relative to control; settings: TK-10, 48 h, read-out: Activity; how it was run: as §2
KM12 = test: Growth inhibition of human KM12 cells assessed as growth percentage at 10 uM incubated for 48 hrs by sulforhodamine B assay relative to control; settings: KM12, 48 h, read-out: Activity; how it was run: as §1
CCRF-CEM = test: Growth inhibition of human CCRF-CEM cells assessed as growth percentage at 10 uM incubated for 48 hrs by sulforhodamine B assay relative to control; settings: read-out: Activity
How it was run: (§3)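 NCI-60 one-dose screen: cells in RPMI 1640 with 5% FBS and 2 mM L-glutamine, plated at 5,000–40,000 cells/well and preincubated 24 h at 37 °C, 5% CO2. Compound is added from a DMSO stock to a final 10 µM and incubated 48 h. Cells are TCA-fixed and stained with sulforhodamine B, read at 515 nm. Output is % growth versus untreated control, with a time-zero plate.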

MCF7 = test: Growth inhibition of human MCF7 cells assessed as growth percentage at 10 uM incubated for 48 hrs by sulforhodamine B assay relative to control; settings: MCF7, 48 h, read-out: Activity; how it was run: as §1
COLO 205 = test: Growth inhibition of human COLO205 cells assessed as growth percentage at 10 uM incubated for 48 hrs by sulforhodamine B assay relative to control; settings: COLO 205, 48 h, read-out: Activity; how it was run: as §3
T47D = test: Growth inhibition of human T47D cells assessed as growth percentage at 10 uM incubated for 48 hrs by sulforhodamine B assay relative to control; settings: read-out: Activity; how it was run: as §2
SNB-19 = test: Growth inhibition of human SNB19 cells assessed as growth percentage at 10 uM incubated for 48 hrs by sulforhodamine B assay relative to control; settings: SNB-19, 48 h, read-out: Activity; how it was run: as §2
UACC-62 = test: Growth inhibition of human UACC62 cells assessed as growth percentage at 10 uM incubated for 48 hrs by sulforhodamine B assay relative to control; settings: UACC-62, 48 h, read-out: Activity; how it was run: as §2
OVCAR-8 = test: Growth inhibition of human OVCAR8 cells assessed as growth percentage at 10 uM incubated for 48 hrs by sulforhodamine B assay relative to control; settings: OVCAR-8, 48 h, read-out: Activity; how it was run: as §2
UO-31 = test: Growth inhibition of human UO31 cells assessed as growth percentage at 10 uM incubated for 48 hrs by sulforhodamine B assay relative to control; settings: UO-31, 48 h, read-out: Activity; how it was run: as §2
HL-60(TB) = test: Growth inhibition of human HL-60(TB) cells assessed as growth percentage at 10 uM incubated for 48 hrs by sulforhodamine B assay relative to control; settings: HL-60, 48 h, read-out: Activity
How it was run: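 NCI-60 single-dose screen. Cells in RPMI 1640 with 5% FBS and 2 mM L-glutamine are plated at 5,000–40,000 cells/well and preincubated overnight at 37 °C, 5% CO2. Compound is added from a DMSO stock at 10 µM final for 48 h. Cells are TCA-fixed (suspension cells 16% final) and stained with SRB. Absorbance is read at 515 nm, and percentage growth is calculated against untreated controls with a time-zero plate.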

NCI-H226 = test: Growth inhibition of human NCI-H226 cells assessed as growth percentage at 10 uM incubated for 48 hrs by sulforhodamine B assay relative to control; settings: NCI-H226, 48 h, read-out: Activity; how it was run: as §1
NCI-H522 = test: Growth inhibition of human NCI-H522 cells assessed as growth percentage at 10 uM incubated for 48 hrs by sulforhodamine B assay relative to control; settings: NCI-H522, 48 h, read-out: Activity; how it was run: as §1
DU-145 = test: Growth inhibition of human DU145 cells assessed as growth percentage at 10 uM incubated for 48 hrs by sulforhodamine B assay relative to control; settings: DU-145, 48 h, read-out: Activity; how it was run: as §3
MDA-MB-435 = test: Growth inhibition of human MDA-MB-435 cells assessed as growth percentage at 10 uM incubated for 48 hrs by sulforhodamine B assay relative to control; settings: MDA-MB-435, 48 h, read-out: Activity; how it was run: as §1
M14 = test: Growth inhibition of human M14 cells assessed as growth percentage at 10 uM incubated for 48 hrs by sulforhodamine B assay relative to control; settings: M14, 48 h, read-out: Activity; how it was run: as §1
Hs-578T = test: Growth inhibition of human Hs 578T cells assessed as growth percentage at 10 uM incubated for 48 hrs by sulforhodamine B assay relative to control; settings: read-out: Activity; how it was run: as §1
EKVX = test: Growth inhibition of human EKVX cells assessed as growth percentage at 10 uM incubated for 48 hrs by sulforhodamine B assay relative to control; settings: read-out: Activity; how it was run: as §3

Row | Structure (SMILES) | growth at 10 µM (MDA-MB-231) | growth at 10 µM (MOLT-4) | growth at 10 µM (IGROV-1) | growth at 10 µM (K562) | growth at 10 µM (SK-MEL-2) | growth at 10 µM (U-251) | growth at 10 µM (TK-10) | growth at 10 µM (KM12) | growth at 10 µM (CCRF-CEM) | growth at 10 µM (MCF7) | growth at 10 µM (COLO 205) | growth at 10 µM (T47D) | growth at 10 µM (SNB-19) | growth at 10 µM (UACC-62) | growth at 10 µM (OVCAR-8) | growth at 10 µM (UO-31) | growth at 10 µM (HL-60(TB)) | growth at 10 µM (NCI-H226) | growth at 10 µM (NCI-H522) | growth at 10 µM (DU-145) | further results
1 | O=C1C2=C(NC(=S)NC2c2ccc3c(c2)OCO3)c2ccccc21 (racemic) | 104% | 104% | 104% | 103% | 105% | 97.8% | 102% | 109% | 108% | 96.8% | 113% | 99% | 100% | 99.7% | 102% | 77% | 99.7% | 92.6% | 91.5% | 112% | growth at 10 µM (MDA-MB-435): 107%; growth at 10 µM (M14): 110%; growth at 10 µM (Hs-578T): 96.8%; growth at 10 µM (EKVX): 102%
2 | CC1=C(C(=O)OCc2ccccc2)C(c2ccc3c(c2)OCO3)NC(=S)N1 (racemic) | 105% | 78.2% | 97.6% | 75.2% | 96.7% | 95.8% | 105% | 91.9% | 100% | 86.8% | 117% | 74% | 103% | 91.2% | 97.5% | 89.2% | 56.1% | 95.8% | 89.5% | 101% | growth at 10 µM (MDA-MB-435): 93.6%; growth at 10 µM (M14): 102%; growth at 10 µM (Hs-578T): 90.2%; growth at 10 µM (EKVX): 97.5%
3 | CC(=O)C1=C(C)Nc2nc3ccccc3n2C1c1ccc2c(c1)OCO2 (racemic) | 93.5% | 102% | 106% | 82.9% | 130% | 95.7% | 104% | 96.4% | 94.8% | 96.4% | 114% | 86.3% | 99.6% | 94.4% | 98.6% | 89.3% | 98.4% | 103% | 73% | 109% | growth at 10 µM (MDA-MB-435): 93.1%; growth at 10 µM (M14): 105%; growth at 10 µM (Hs-578T): 99.8%; growth at 10 µM (EKVX): 110%
4 | CC1=C(C(=O)OCc2ccccc2)C(c2ccc3c(c2)OCO3)NC(=O)N1 (racemic) | 104% | 104% | 97.2% | 107% | 101% | 99.5% | 101% | 105% | 103% | 101% | 116% | 89.2% | 96.1% | 86.6% | 101% | 83.1% | 97% | 95.9% | 87.7% | 107% | growth at 10 µM (MDA-MB-435): 103%; growth at 10 µM (M14): 97.4%; growth at 10 µM (Hs-578T): 98.1%; growth at 10 µM (EKVX): 95.8%
5 | COCCOC(=O)C1=C(C)NC(=O)NC1c1ccc2c(c1)OCO2 (racemic) | 98.8% | 101% | 103% | 97.4% | 104% | 98.3% | 100% | 102% | 99% | 96.8% | 102% | 98.4% | 95.6% | 96% | 99.3% | 87.3% | 99.7% | 98% | 91.8% | 108% | growth at 10 µM (MDA-MB-435): 101%; growth at 10 µM (M14): 104%; growth at 10 µM (Hs-578T): 103%; growth at 10 µM (EKVX): 99.1%
6 | CC1=C(C(=O)OCC(C)C)C(c2ccc3c(c2)OCO3)NC(=O)N1 (racemic) | 106% | 109% | 94.8% | 113% | 104% | 99.8% | 99.4% | 104% | 104% | 101% | 119% | 97.5% | 107% | 98.5% | 103% | 84.8% | 96% | 93.1% | 91.1% | 109% | growth at 10 µM (MDA-MB-435): 109%; growth at 10 µM (M14): 105%; growth at 10 µM (Hs-578T): 118%; growth at 10 µM (EKVX): 95.5%
7 | CC(=O)C1=C(C)NC(=O)NC1c1ccc2c(c1)OCO2 (racemic) | 102% | 103% | 103% | 104% | 110% | 100% | 103% | 110% | 98.5% | 96.9% | 104% | 91.8% | 95.4% | 98.9% | 103% | 83.4% | 98.6% | 99.6% | 91.1% | 118% | growth at 10 µM (MDA-MB-435): 105%; growth at 10 µM (M14): 104%; growth at 10 µM (Hs-578T): 111%; growth at 10 µM (EKVX): 101%

Source: ChEMBL document CHEMBL4406880, “Design, synthesis, and bioactivity of dihydropyrimidine derivatives as kinesin spindle protein inhibitors” (Bioorg Med Chem, 2019)
